Here are results for 16 compounds from ChEMBL document CHEMBL3421623 (J Med Chem, 2015).

pEC50, pIC50: −log10 of the molar value.

What is called pEC50 is −log10 of the EC50, conventionally taken in molar units. For orientation: pIC50 means the IC50 on a negative log10 scale, so that one unit is a factor of ten.

For one assay, the target named is Estrogen receptor beta (Homo sapiens, UniProt Q92731). The assay is described as follows: Displacement of fluorescein-labeled ES2 from human recombinant ERbeta receptor after 2 hrs by fluorescence polarization assay. The method, boiled down:
(§1)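 Fluorescence polarization competition. Compound in methanol or DMSO mixed with ES2 screening buffer (100 mM potassium phosphate, 100 μg/mL BGG, 0.02% NaN₃). Preformed complex added to final 9 nM ES2 with 30 nM ER-α or 20 nM ER-β. Polarization expressed as % of vehicle control; EC50 from one-site competition fit.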

Another assay deals with T1, Aromatase (Homo sapiens, UniProt P11511).
T1 sequence (P11511 whole entry): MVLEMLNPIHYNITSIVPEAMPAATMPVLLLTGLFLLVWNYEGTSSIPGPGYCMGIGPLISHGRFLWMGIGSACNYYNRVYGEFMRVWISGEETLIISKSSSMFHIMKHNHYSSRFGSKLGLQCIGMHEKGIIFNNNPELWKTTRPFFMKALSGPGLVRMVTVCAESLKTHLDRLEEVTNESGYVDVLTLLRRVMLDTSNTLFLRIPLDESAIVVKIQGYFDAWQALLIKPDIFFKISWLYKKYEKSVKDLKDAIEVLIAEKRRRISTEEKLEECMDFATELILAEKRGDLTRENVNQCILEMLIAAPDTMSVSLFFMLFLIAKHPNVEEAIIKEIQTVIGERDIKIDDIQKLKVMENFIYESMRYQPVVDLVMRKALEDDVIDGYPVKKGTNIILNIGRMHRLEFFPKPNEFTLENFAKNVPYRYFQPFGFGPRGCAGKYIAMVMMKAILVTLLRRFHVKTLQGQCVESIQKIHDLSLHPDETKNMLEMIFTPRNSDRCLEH
The assay is described as follows: Inhibition of human recombinant aromatase using 7-methoxy-trifluoromethylcoumarin as substrate assessed as formation of fluorescent metabolite after 30 mins by fluorescence assay. A digest of the protocol:
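Recombinant human CYP19 with MFC substrate, converted to fluorescent HFC, in 0.1 M potassium phosphate pH 7.4. NADPH-regenerating mix (NADP⁺, MgCl₂, glucose-6-phosphate, G6PDH); compound prewarmed 10 min at 37 °C, then 30 min reaction stopped with Tris base in acetonitrile. Activity as % of vehicle control; IC50 from one-site competition fit; Ki from Lineweaver–Burk data by nonlinear regression.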

In a further assay the target is T2, Estrogen receptor (Homo sapiens, UniProt P03372).
T2 sequence (P03372 whole entry): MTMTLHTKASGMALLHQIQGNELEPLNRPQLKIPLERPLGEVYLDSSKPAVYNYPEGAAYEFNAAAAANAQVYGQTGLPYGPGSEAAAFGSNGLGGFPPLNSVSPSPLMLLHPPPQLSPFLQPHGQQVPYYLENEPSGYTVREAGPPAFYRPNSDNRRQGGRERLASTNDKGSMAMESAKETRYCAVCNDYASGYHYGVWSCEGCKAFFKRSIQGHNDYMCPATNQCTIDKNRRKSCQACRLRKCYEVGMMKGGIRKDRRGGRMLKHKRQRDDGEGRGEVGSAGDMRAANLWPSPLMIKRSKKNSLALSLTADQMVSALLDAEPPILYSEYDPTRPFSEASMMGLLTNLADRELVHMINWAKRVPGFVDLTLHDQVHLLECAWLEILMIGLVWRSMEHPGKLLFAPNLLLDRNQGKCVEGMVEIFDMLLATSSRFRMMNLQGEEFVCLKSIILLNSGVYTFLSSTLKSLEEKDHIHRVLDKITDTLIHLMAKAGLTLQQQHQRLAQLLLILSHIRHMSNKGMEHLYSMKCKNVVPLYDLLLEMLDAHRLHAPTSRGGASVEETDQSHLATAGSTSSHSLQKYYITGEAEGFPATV
As to the kind of experiment: Displacement of fluorescein-labeled ES2 from human recombinant ERalpha receptor after 2 hrs by fluorescence polarization assay. A digest of the protocol: as §1

The target in assay [1] is T3, Estrogen receptor (Homo sapiens) (UniProt P03372).
T3 sequence (whole entry): T2 sequence (P03372 whole entry)
The assay is described as follows: Antiestrogenic effect at estrogen receptor in human MCF7 cells assessed as inhibition of E2-induced progesterone receptor mRNA expression at 1000 nM after 24 hrs by real time quantitative PCR. More on the design: scale not given: the % may be the effect or the level left. Type of assay: cell-based. A digest of the protocol:
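MCF-7 cells (10⁵/well) grown in MEM + 10% FBS at 37 °C, 5% CO₂, then preconditioned 72 h in charcoal-stripped FBS. Treated 24 h with 1 μM compound or vehicle (0.1% methanol) plus 10 nM E2 in MEM/10% charcoal-stripped FBS. PGR mRNA extracted after genomic DNA removal and quantified by qPCR (40 cycles, Ct). Reported as % of E2-alone expression (100%); 1 μM endoxifen as positive control.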

Estrogen receptor beta, sequence (Q92731 whole entry): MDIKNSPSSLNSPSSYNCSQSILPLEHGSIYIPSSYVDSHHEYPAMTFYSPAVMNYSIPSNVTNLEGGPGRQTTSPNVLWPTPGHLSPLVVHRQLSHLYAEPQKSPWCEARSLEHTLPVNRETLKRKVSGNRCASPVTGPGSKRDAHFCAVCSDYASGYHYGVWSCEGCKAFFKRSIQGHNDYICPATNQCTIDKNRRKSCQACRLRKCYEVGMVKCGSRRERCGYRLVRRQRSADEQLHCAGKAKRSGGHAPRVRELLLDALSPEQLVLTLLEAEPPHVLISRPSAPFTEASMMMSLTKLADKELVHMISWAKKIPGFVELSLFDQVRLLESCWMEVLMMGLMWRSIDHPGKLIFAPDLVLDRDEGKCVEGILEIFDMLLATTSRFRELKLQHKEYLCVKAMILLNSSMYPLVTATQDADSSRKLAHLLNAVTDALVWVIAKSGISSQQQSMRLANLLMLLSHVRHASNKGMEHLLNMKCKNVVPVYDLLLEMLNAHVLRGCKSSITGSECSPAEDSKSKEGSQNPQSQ

As for `NCCOc1ccc(/C(=C/c2ccccc2)c2ccc(O)cc2)cc1` (mixture of isomers), the figures for the negative logarithm of the EC50 (pEC50) at Estrogen receptor beta and at Estrogen receptor were 7.71 and 5.98, respectively. Further, the negative-log IC50 (pIC50) on Aromatase is 5.20.
In the case of `NCCOc1ccc(/C(=C2\CCc3ccccc32)c2ccc(O)cc2)cc1` (mixture of isomers), the pEC50 at Estrogen receptor beta is 5.87; at Estrogen receptor it was 5.50. Also, on Aromatase, the pIC50 was 6.31.
`CC/C(=C(/c1ccc(O)cc1)c1ccc(OCCN)cc1)c1ccc(F)cc1` (mixture of isomers): the negative logarithm of the EC50 (pEC50) is 7.31 at Estrogen receptor beta and 7.06 at Estrogen receptor. Further, the Activity in assay [1] is 42%. In addition, the pIC50 on Aromatase was 5.99.
Turning to `CCC/C(=C(/c1ccc(O)cc1)c1ccc(OCCN)cc1)c1ccccc1` (mixture of isomers), the figures for the pEC50 on Estrogen receptor beta and at Estrogen receptor were 7.44 and 6.42, respectively. Moreover, the pIC50 on Aromatase was 6.58.
As to `NCCOc1ccc(/C(=C(\CCCl)c2ccccc2)c2ccc(O)cc2)cc1` (mixture of isomers), the values for the negative-log EC50 (pEC50) on Estrogen receptor beta and at Estrogen receptor were 7.28 and 6.58, respectively. At Aromatase, the negative-log IC50 (pIC50) is 6.84.
On to `NCCOc1ccc(/C(=C(\Cn2cnnc2)c2ccccc2)c2ccc(O)cc2)cc1`, for which the pEC50 is 7.24 on Estrogen receptor beta and 6.75 at Estrogen receptor. Also, in assay [1], the Activity stood at 44%. On Aromatase, the pIC50 was 6.16.
On to `C/C(=C(/c1ccc(O)cc1)c1ccc(OCCN)cc1)c1ccccc1` (mixture of isomers), for which the pEC50 at Estrogen receptor beta is 7.56; on Estrogen receptor, 6.17. Besides, the pIC50 on Aromatase was 6.47.
For `NCCOc1ccc(/C(=C(/Cn2cnnc2)c2ccccc2)c2ccc(O)cc2)cc1`, the pEC50 on Estrogen receptor beta is 7.32; at Estrogen receptor it was 7.25. In assay [1], the Activity came out at 47%. Moreover, the negative logarithm of the IC50 (pIC50) at Aromatase is 6.15.
In the case of `NCCOc1ccc(/C(=C(\Cn2cncn2)c2ccccc2)c2ccc(O)cc2)cc1` (mixture of isomers), the negative-log EC50 (pEC50) was 6.28 at Estrogen receptor beta and 6.54 at Estrogen receptor. For the same compound, the Activity in assay [1] came to 47%. For the same compound, at Aromatase, the pIC50 is 6.76.
For `NCCOc1ccc(C(=C(c2ccccc2)c2ccccc2)c2ccc(O)cc2)cc1`, the pEC50 was 6.32 on Estrogen receptor beta and 6.19 on Estrogen receptor. Further, the pIC50 at Aromatase was 5.71.
Turning to `CC/C(=C(/c1ccc(O)cc1)c1ccc(CCCN)cc1)c1ccc(O)cc1` (mixture of isomers), the negative-log EC50 (pEC50) on Estrogen receptor beta was 6.53; on Estrogen receptor, 5.72. In assay [1], the Activity was 6%. The pIC50 on Aromatase was 6.31.
On to `CC/C(=C(/c1ccc(N)cc1)c1ccc(OCCN)cc1)c1ccc(O)cc1` (mixture of isomers), for which the negative-log EC50 (pEC50) on Estrogen receptor beta is 7.30; at Estrogen receptor, 6.84. For the same compound, at Aromatase, the pIC50 was 7.32.
As to `CC/C(=C(/c1ccc(N)cc1)c1ccc(OCCN)cc1)c1ccccc1` (mixture of isomers), the figures for the pEC50 on Estrogen receptor beta and at Estrogen receptor were 6.74 and 6.56, respectively. Besides, the pIC50 on Aromatase was 7.27.
Consider `CC/C(=C(/c1ccc(O)cc1)c1ccc(CCCN)cc1)c1ccccc1` (mixture of isomers), for which the figures for the pEC50 on Estrogen receptor beta and at Estrogen receptor were 7.88 and 7.57, respectively. In addition, the Activity in assay [1] worked out at 16%. Further, the pIC50 on Aromatase was 5.13.
On to `CCC(CC)=C(c1ccc(O)cc1)c1ccc(OCCN)cc1`, for which the pEC50 on Estrogen receptor beta is 6.69; at Estrogen receptor, 6.56. On Aromatase, the negative logarithm of the IC50 (pIC50) is 5.88.
As to `CC/C(=C(/c1ccc(O)cc1)c1ccc(OCCCN)cc1)c1ccccc1` (mixture of isomers), the negative-log EC50 (pEC50) at Estrogen receptor beta and on Estrogen receptor was 7.67 throughout. Further, in assay [1], the Activity was 33%. On Aromatase, the negative-log IC50 (pIC50) was 5.91.
